Source: ChEMBL document CHEMBL4014309, “Development of an Acrylate Derivative Targeting the NLRP3 Inflammasome for the Treatment of Inflammatory Bowel Disease” (J Med Chem, 2017)
The source made the active and inactive calls. No cut-off for these calls is given here.

Tests used:
Liver = test: Drug metabolism in Sprague-Dawley rat liver microsomes assessed as formation of 2-(2-chlorobenzyl)acrylic acid at 100 uM up to 2 hrs in absence of NADPH by UHPLC-MS analysis; type: ADME, microsome
Rattus norvegicus [1] = test: Antiinflammatory activity in DNBS-induced Sprague-Dawley rat colitis model assessed as DNBS-induced macroscopic damage score at 25 mg/kg/day, ig administered as suspension in olive oil for 6 days simulatneously with 6 days of DNBS-challenge (reference value: 8.6 +/- 0.6); type: functional
Rattus norvegicus [2] = test: Antiinflammatory activity in DNBS-induced Sprague-Dawley rat colitis model assessed as reduction in DNBS-induced spleen weight increase by measuring increase in spleen weight at 25 mg/kg/day, ig administered as suspension in olive oil for 6 days simulatneously with 6 days of DNBS-challenge measured daily during compound dosing (reference value: 39.3%); type: functional; parameters: scale not given: the % may be the effect or the level left
Method in brief: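 Spleen weight was used as an index of systemic inflammation. Rats had intrarectal DNBS (15 mg/0.25 mL 50% ethanol) and 6 days of intragastric dosing: 1 mg/kg/day in 1% methylcellulose, or 12.5–50 mg/kg/day in 0.2 mL olive oil. The spleen was weighed at sacrifice and expressed as percent increase versus control, n = 10.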

[3] = target: NACHT, LRR and PYD domains-containing protein 3 (Homo sapiens) (UniProt Q96P20); test: Inhibition of recombinant YFP-tagged NLRP3 (unknown origin) expressed in HEK293 cells co-expressing luciferase assessed as initial conformational changes in protein by measuring increase in nigericin-induced decrease in intracellular K+ level at 10 to 100 uM measured after 24 hrs by BRET assay; type: cell-based
Chain of NACHT, LRR and PYD domains-containing protein 3 (Homo sapiens) (Q96P20 whole entry, the tested form may be a part): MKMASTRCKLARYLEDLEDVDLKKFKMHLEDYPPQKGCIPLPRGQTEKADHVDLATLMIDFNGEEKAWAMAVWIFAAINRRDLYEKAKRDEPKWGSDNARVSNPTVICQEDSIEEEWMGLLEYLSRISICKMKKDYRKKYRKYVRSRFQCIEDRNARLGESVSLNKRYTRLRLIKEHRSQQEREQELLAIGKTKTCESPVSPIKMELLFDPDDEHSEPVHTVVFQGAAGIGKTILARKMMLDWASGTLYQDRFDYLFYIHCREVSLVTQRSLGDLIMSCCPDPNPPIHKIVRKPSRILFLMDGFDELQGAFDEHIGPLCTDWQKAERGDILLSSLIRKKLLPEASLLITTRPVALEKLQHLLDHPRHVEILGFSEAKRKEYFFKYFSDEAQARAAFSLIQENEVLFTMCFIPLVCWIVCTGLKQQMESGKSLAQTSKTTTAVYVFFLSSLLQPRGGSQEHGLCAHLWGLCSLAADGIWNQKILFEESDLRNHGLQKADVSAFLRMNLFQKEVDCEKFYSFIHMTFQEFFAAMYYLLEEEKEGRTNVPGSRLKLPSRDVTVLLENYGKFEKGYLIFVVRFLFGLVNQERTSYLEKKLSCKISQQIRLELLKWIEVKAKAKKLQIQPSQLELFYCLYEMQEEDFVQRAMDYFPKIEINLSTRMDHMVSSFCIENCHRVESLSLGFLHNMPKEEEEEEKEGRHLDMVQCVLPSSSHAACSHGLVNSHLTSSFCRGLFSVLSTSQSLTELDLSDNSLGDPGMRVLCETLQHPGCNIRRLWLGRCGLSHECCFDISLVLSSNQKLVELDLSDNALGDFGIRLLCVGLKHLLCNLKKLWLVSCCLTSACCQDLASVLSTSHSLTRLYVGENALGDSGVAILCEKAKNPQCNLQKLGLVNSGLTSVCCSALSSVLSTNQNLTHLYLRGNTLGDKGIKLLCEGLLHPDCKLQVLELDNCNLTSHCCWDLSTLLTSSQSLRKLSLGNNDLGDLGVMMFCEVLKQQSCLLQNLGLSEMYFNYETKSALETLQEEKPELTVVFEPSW
Method in brief: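 HEK293 cells stably expressing YFP-NLRP3-Luc were grown in DMEM with 10% FCS, plated on poly-L-lysine, and exposed to compound or vehicle (15 h per methods; 24 h per figure legend). Cells were washed, then BRET was read after adding coelenterazine-H (5 µM). Kinetics used nigericin (10 µM) in vehicle or high-K+ (140 mM) buffer. Slopes of three phases were taken; mean ± SEM, n = 5–12.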

Mus musculus = organism: Mus musculus; test: Inhibition of NF-kB signaling pathway in C57BL/6 mouse bone marrow derived macrophages assessed as reduction in LPS-induced TNFalpha gene expression at 10 to 100 uM preincubated for 30 mins followed by LPS stimulation measured after 4 hrs by qRT-PCR analysis
Method in brief: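 C57BL/6 bone marrow macrophages, differentiated with 20% L-cell medium, were preincubated with compound for 30 min. They were then left untreated or given LPS (1 ng/mL, 4 h). Tnfa, Il6 and Il1b expression was measured by quantitative RT-PCR as 2^-ΔΔCt.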

[4] = target: NACHT, LRR and PYD domains-containing protein 3 (Homo sapiens) (UniProt Q96P20); test: Inhibition of recombinant human NLRP3 ATPase assessed as hydrolysis of ATP preincubated for 15 mins followed by addition of ATP measured after 40 mins by ADP-Glo assay
Method in brief: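 Human recombinant NLRP3 (0.105 µg) in 20 mM Tris-HCl pH 7.8, 133 mM NaCl, 20 mM MgCl2, 3 mM KCl, 0.56 mM EDTA, 0.5% DMSO. Compound (100 or 50 µM) was preincubated 15 min at 37 °C, then ATP (250 µM) was added for 40 min at 37 °C. ADP was read by ADP-Glo luminescence. Result is % inhibition vs vehicle; mean ± SEM, ≥3 experiments.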

[5] = Stability of the compound in simulated gastric fluid at 1.56 mg as suspension in olive oil and pH 2 after 2 hrs by UHPLC-MS analysis
Method in brief: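 1.56 mg suspended in 100 µL olive oil, mixed with 100 µL SGF (pH 2, pepsin 3.2 mg/mL) for 2 h at 37 °C with shaking. Then 200 µL SIF (pH 7, pancreatin 2 mg/mL) was added for a further 2 h. Dedicated samples at 0, 30, 60 and 120 min were extracted with acetonitrile and analysed by UHPLC-MS. ≥3 repeats.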

Drug metabolism (Liver): Metabolite_Detected
inhibition [3]: inactive
inhibition (Mus musculus): Active
inhibition [4]: Dose-dependent effect
Compound: C=C(Cc1ccccc1Cl)C(=O)OCC
Activity_index (Rattus norvegicus [1]): 3.1
Activity (Rattus norvegicus [2]): 4.3%
Stability [5]: > 99.5%
